Source: PMC6401406 (Theranostics, 2019)
Where two headings read alike, the source gives them in different places.

Key:
[1] = assay type: in vivo, Sprague-Dawley rats; conditions: for Tmax: male, Sprague-Dawley, rat, iv, 30 mg/kg
Outline: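 Male 8-week-old Sprague-Dawley rats were acclimated ≥1 week, fasted 12 h, then given a single i.v. 30 mg kg-1 dose. Lung, liver, kidney, spleen, heart and heparinized plasma were collected at 0, 10, 30, 60, 120 and 240 min. Organs were saline-washed and stored at -80 °C. Sections underwent MALDI MSI with internal-standard correction; homogenates underwent LC-MS/MS. Identity was confirmed by accurate mass and tandem MS. Mean ± SD, three animals.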

[2] = cited from earlier work
[3] = cited from earlier work; remark: listed apart in the source

| Molecule | Time of maximum concentration of demethylated metabolite in liver ([1]; rat liver after i.v. tetrandrine 30 mg kg^-1) [h] | Detection of metabolite in liver tissue ([1]; rat liver after i.v. tetrandrine, MALDI MSI, accurate mass and tandem MS) | Tmax ([1]; kidney) [min] | Tmax ([1]; liver) [min] | Tmax ([1]; lung) [min] | Distribution within kidney ([1]; rat kidney, 60 min post-dose, 3D MALDI imaging) | Half-life (t1/2) in blood versus heart ([2]; after i.v. administration) | Uptake efficiency in spleen versus other tissues [2] | Tmax in spleen ([2]; post-dose, spleen) [min] | Relatively non-toxic dose [3] |
| --- | --- | --- | --- | --- | --- | --- | --- | --- | --- | --- |
| demethylated tetrandrine | 4 | detected |  |  |  |  |  |  |  |  |
| COc1ccc2cc1Oc1ccc(cc1)C[C@H]1c3cc(c(OC)cc3CCN1C)Oc1c(OC)c(OC)cc3c1[C@H](C2)N(C)CC3 [tetrandrine, Tetrandrine] |  |  | 30 | 120 | 10 | mainly distributed in the cortex of kidney | generally similar | higher in spleen than other tissues | 270 | up to 90 mg kg^-1 body weight |
